Counter-ions that a name gives are not always drawn. Calls of active or inactive are those of the source. The rule behind the calls is not given here.
How the values were obtained:
KB = experiment: Cytotoxicity against human KB cells by MTT assay; type: functional, cell-based
In short: (§1)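 MTT assay in human tumour lines. IC50 is the compound concentration giving a 50% drop in optical density relative to untreated cells. Values are means of three independent determinations.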

MCF7 = experiment: Cytotoxicity against human MCF7 cells by MTT assay; type: functional, cell-based; in short: as §1
CWR22R = experiment: Cytotoxicity against human 22Rv1 cells by MTT assay; type: functional, cell-based; in short: as §1
786-0 = experiment: Cytotoxicity against human 786-0 cells by MTT assay; type: functional, cell-based; in short: as §1
OS-RC-2 = experiment: Cytotoxicity against human OS-RC2 cells by MTT assay; type: functional, cell-based; in short: as §1
HepG2 = experiment: Cytotoxicity against human HepG2 cells by MTT assay; type: functional, cell-based; in short: as §1
[1] = Cytotoxicity against human BCG823 cells by MTT assay; type: functional, cell-based; in short: as §1
HT-29 = experiment: Cytotoxicity against human HT-29 cells by MTT assay; type: functional, cell-based; in short: as §1
769-P = experiment: Cytotoxicity against human 769-P cells by MTT assay; type: functional, cell-based; in short: as §1
A-375 = experiment: Cytotoxicity against human A375 cells by MTT assay; type: functional, cell-based; in short: as §1
Calf thymus DNA [2] = experiment: Binding affinity to calf thymus DNA assessed as change in melting temperature at drug/DNA ratio 0.2 at pH 7.4; type: nucleic-acid assay; details: Bos taurus
In short: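 Thermal denaturation of calf thymus DNA in PE buffer (1 mM Na₂HPO₄, 0.1 mM EDTA, pH 7.4), drug/DNA ratio 0.2; ΔTm taken as Tm of drug–DNA complex minus Tm of DNA alone.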

Calf thymus DNA [3] = experiment: Binding affinity to calf thymus DNA at pH 7.4 by UV-vis spectroscopy; type: nucleic-acid assay; details: Bos taurus
In short: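 UV absorption spectra recorded in PE buffer (1 mM Na₂HPO₄, 0.1 mM EDTA, pH 7.4) with CT-DNA increasing from 0.0 to 0.2 mM. Quartz cells with 10 mm path, room temperature.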

Calf thymus DNA [4] = experiment: Binding affinity to calf thymus DNA assessed as fluorescence quenching at 10 uM by spectrofluorimeter analysis; type: nucleic-acid assay; details: Bos taurus
In short: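 Compound held fixed at […] in PE buffer (1 mM Na₂HPO₄, 0.1 mM EDTA, pH 7.4), titrated with CT-DNA. Fluorescence quenching recorded on a spectrofluorometer, excitation 372 nm.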

Row | Structure (SMILES) | IC50 (KB) [µM] | IC50 (MCF7) [µM] | IC50 (CWR22R) [µM] | IC50 (786-0) [µM] | IC50 (OS-RC-2) [µM] | IC50 (HepG2) [µM] | IC50 [1] [µM] | IC50 (HT-29) [µM] | IC50 (769-P) [µM] | IC50 (A-375) [µM] | ΔTm (Calf thymus DNA [2]) [°C] | Activity (Calf thymus DNA [3]) | Activity (Calf thymus DNA [4])
1 | CC(=O)O[C@H]1C(=O)[C@@]2(C)[C@H]([C@H](OC(=O)c3ccccc3)[C@]3(O)C[C@H](OC(=O)[C@H](O)[C@@H](NC(=O)c4ccccc4)c4ccccc4)C(C)=C1C3(C)C)[C@]1(OC(C)=O)CO[C@@H]1C[C@@H]2O [PACLITAXEL] | 0.08 | 1.3 | 0.08 | < 0.08 | < 0.08 | < 0.08 | 1.5 | 0.38 | – | – | – | – | –
2 | CCN(CC)CCCCNCc1cc2c3ccccc3n(Cc3cccc(Cl)c3)c2cn1 | 4.2 | 19.8 | 8.6 | 19.4 | 6.7 | 10.8 | 9.8 | 12.2 | 8.2 | 12.6 | – | – | –
3 | CCN(CC)CCCCNCc1cc2c3ccccc3n(Cc3ccccc3)c2cn1 | 8.2 | 13.4 | 8.9 | 6.2 | 55 | 3 | 29.3 | 27 | 31 | 16.2 | – | – | –
4 | CCCCn1c2ccccc2c2cc(CNCCCCN(CC)CC)ncc21 | 10.2 | 23.4 | 13.5 | 14.1 | 71.7 | 8 | 23.4 | 27.4 | 8 | 15.2 | – | – | –
5 | CCN(CC)CCCNCc1cc2c3ccccc3n(Cc3ccccc3)c2cn1 | 4.9 | 32.5 | 7.3 | 6.4 | 14.5 | 4.4 | 2.8 | 3.7 | 1.5 | 17.5 | 15.6 | – | –
6 | CCN(CC)CCCCNCc1cc2c3ccccc3n(Cc3ccc(F)cc3)c2cn1 | 6.5 | 20.2 | 9.6 | 5.8 | 31.7 | 2.5 | 9.4 | 10.1 | 2.9 | 6.5 | – | – | –
7 | CCN(CC)CCNCc1cc2c3ccccc3n(C)c2cn1 | > 100 | > 100 | > 100 | > 100 | > 100 | > 100 | 75.7 | 41.1 | > 100 | > 100 | – | – | –
8 | CCN(CC)CCCNCc1cc2c3ccccc3n(Cc3cccc(Cl)c3)c2cn1 | 7.8 | 17.4 | 8.4 | 13 | 8 | 11.7 | 8.1 | 9.3 | 14.3 | 14.7 | – | – | –
9 | COc1cccc2c1C(=O)c1c(O)c3c(c(O)c1C2=O)C[C@@](O)(C(=O)CO)C[C@@H]3O[C@H]1C[C@H](N)[C@H](O)[C@H](C)O1 [DOXORUBICIN HYDROCHLORIDE] | 0.6 | – | < 1 | 3.1 | < 1 | 1 | < 1 | 4.2 | 11.5 | 17.2 | – | – | –
10 | CCCCn1c2ccccc2c2cc(CNCCN(CC)CC)ncc21 | 13.7 | 92.8 | 25.7 | 37.6 | > 100 | 10.1 | 20.2 | 7.8 | 7.4 | 75.9 | – | – | –
11 | CCN(CC)CCCNCc1cc2c3ccccc3n(Cc3ccc(F)cc3)c2cn1 | 33.1 | 31.8 | 3.6 | 6.1 | 13.6 | 8 | 2.6 | 10.2 | 8.5 | 13.7 | – | – | –
12 | CCN(CC)CCCNCc1cc2c(cn1)[nH]c1ccccc12 | > 100 | > 100 | > 100 | > 100 | 67.4 | 93.7 | > 100 | > 100 | 75.3 | > 100 | 12.6 | Active | Active
13 | CCN(CC)CCNCc1cc2c3ccccc3n(Cc3ccc(F)cc3)c2cn1 | 37.1 | 43.6 | 9 | 13.1 | 93.6 | 9.1 | 10.9 | 36.2 | 8.8 | 35 | – | – | –
14 | CCN(CC)CCNCc1cc2c3ccccc3n(Cc3cccc(Cl)c3)c2cn1 | 21.6 | 42.2 | 58.5 | 47.6 | 52.3 | 17.7 | 37.9 | 19.7 | 19.3 | 22.7 | – | – | –
15 | CCN(CC)CCCNCc1cc2c3ccccc3n(CCCc3ccccc3)c2cn1 | 4.8 | 13.8 | 7.7 | 8.3 | 13.1 | 3.8 | 7.4 | 2.6 | 5.1 | 8.9 | 18.8 | Active | Active
16 | CCN(CC)CCNCc1cc2c3ccccc3n(CCCc3ccccc3)c2cn1 | 9.7 | 27.7 | 8.2 | 11.2 | 43.9 | 7.2 | 14.2 | 4.2 | 7.3 | 5.9 | – | – | –
17 | CCN(CC)CCCCNCc1cc2c3ccccc3n(CCCc3ccccc3)c2cn1 | 6.1 | 9.1 | 7.6 | 9.2 | 27.7 | 3.4 | 8.8 | 6.4 | 10.9 | 5.8 | – | – | –
18 | CCCCn1c2ccccc2c2cc(CNCCCN(CC)CC)ncc21 | 6.2 | 64.2 | 8.8 | 19.5 | 35.7 | 4.6 | 5.9 | 2.6 | 2.2 | 44.2 | 20.6 | – | –
19 | CCN(CC)CCCNCc1cc2c3ccccc3n(C)c2cn1 | 59.7 | > 100 | > 100 | 87.6 | > 100 | 96.1 | > 100 | 35.7 | > 100 | > 100 | 24.5 | – | –
20 | CCN(CC)CCCCNCc1cc2c3ccccc3n(C)c2cn1 | 70.6 | > 100 | > 100 | > 100 | > 100 | > 100 | > 100 | 33.1 | > 100 | > 100 | – | – | –
21 | CCN(CC)CCNCc1cc2c3ccccc3n(Cc3ccccc3)c2cn1 | 8.2 | 68.1 | 15.9 | 14.4 | > 100 | 13.1 | 9.7 | 5.2 | 2 | 39.1 | – | – | –
